B1: WT Bim: wild-type Bim protein in thymocyte lysates (protein)
chain: MAKQPSDVSSECDREGGQLQPAERPPQLRPGAPTSLQTEPQGNPDGEGDRCPHGSPQGPLAPPASPGPFATRSPLFIFVRRSSLLSRSSSGYFSFDTDRSPAPMSCDKSTQTPSPPCQAFNHYLSAMASIRQSQEEPEDLRPEIRIAQELRRIGDEFNETYTRRVFANDYREAEDHPQMVILQLLRFIFRLVWRRH

Key:
thymocytes (Bim level) = assay: Bim expression in thymocytes; format: cell-based, mouse; conditions: mutant and WT thymocytes; Western blot
Bcl-xL = assay: Coimmunoprecipitation from thymocyte lysates, Bcl-xL; format: binding, mouse; conditions: 1% Triton X-100 buffer, pH 7.4, anti-Bim 3C5
Method in brief: (§1)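 Thymocytes came from WT and Bim BH3-replacement knockin mice. Cells were lysed in 20 mM Tris pH 7.4, 135 mM NaCl, 1.5 mM MgCl2, 1 mM EGTA, 10% glycerol, 1% Triton X-100 and protease inhibitors. Bim was immunoprecipitated with rat mAb 3C5 (N-terminal epitope, all isoforms and mutants). Partners were shown by SDS-PAGE/Western blot with ECL: hamster mAb 3F11 (Bcl-2), rabbit polyclonals (Bcl-xL, Mcl-1).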

Mcl-1 = assay: Coimmunoprecipitation from thymocyte lysates, Mcl-1; format: binding, mouse; conditions: 1% Triton X-100 buffer, pH 7.4, anti-Bim 3C5
Method in brief: as §1

Bcl-2 = assay: Coimmunoprecipitation from thymocyte lysates, Bcl-2; format: binding, mouse; conditions: 1% Triton X-100 buffer, pH 7.4, anti-Bim 3C5
Method in brief: as §1

Molecule | Bim expression (thymocytes (Bim level)) | coimmunoprecipitation with Bcl-xL (Bcl-xL) | coimmunoprecipitation with Mcl-1 (Mcl-1) | coimmunoprecipitation with Bcl-2 (Bcl-2)
C[C@H](CCC(=O)O)C[C@H](C)C[C@H](C)C(=O)/C=C(\O)[C@H](C)C[C@H](C)C/C=C/[C@@H](C)[C@@H](O)[C@@H](C)[C@@H](O)C[C@@H]1CC[C@@](C)([C@H]2CC[C@@](C)([C@@H](C)O)O2)O1 [ionomycin] | increased Bim expression comparably in both the mutant and WT thymocytes |  |  | 
B1 |  | bound all of these prosurvival proteins | bound all of these prosurvival proteins | bound all of these prosurvival proteins
